Assay results pooled from the literature.
Lines come from different studies, so protocols differ.

CO/N=c1\cc2n(-c3ccc(Cl)cc3)c3ccccc3nc-2cc1Nc1ccc(Cl)cc1  MIC (Mycobacteroides abscessus; microbial growth; clinical isolate): > 30 µM
COc1cc(C#CC(=O)c2cccc(Cl)c2)ccc1O  activity vs control (Pseudomonas aeruginosa; microbial growth, absorbance; 10 µM, 24 h): 102%
CCOC(=O)CNC(=O)CO/N=c1\cc2n(-c3ccc(Cl)cc3)c3ccccc3nc-2cc1Nc1ccc(Cl)cc1  MIC (Mycobacteroides abscessus; microbial growth; clinical isolate): > 30 µM
O=C(C#Cc1ccc(F)c(F)c1)c1ccc(Cl)cc1  activity vs control (Pseudomonas aeruginosa; microbial growth, absorbance; 100 µM, 24 h): 96%
Clc1ccc(Nc2cc3nc4ccccc4n(-c4ccc(Cl)cc4)c-3c/c2=N\OCc2ccccc2)cc1  MIC (Mycobacteroides abscessus; microbial growth; clinical isolate): > 30 µM
COc1cc(C#CC(=O)C2CCCCC2)ccc1O  activity vs control (Pseudomonas aeruginosa; microbial growth, absorbance; 10 µM, 24 h): 81%
CN(C)c1cc(NC(=O)CCc2ccccc2)c(O)c2c1C[C@H]1C[C@H]3[C@H](N(C)C)C(O)=C(C(N)=O)C(=O)[C@@]3(O)C(O)=C1C2=O  IC50 (Mycobacteroides abscessus; microbial growth, resazurin; ATCC19977): 8.87 µg/mL
C=CC(=O)NC1CCN(c2ncc3ncnc(Nc4ccc(Oc5ccc6c(c5)ncn6C)c(C)c4)c3n2)CC1  EC50 (ONS-76; cell growth or viability): 483 nM
CN(C)c1cc(NC(=O)Cc2ccccn2)c(O)c2c1C[C@H]1C[C@H]3[C@H](N(C)C)C(O)=C(C(N)=O)C(=O)[C@@]3(O)C(O)=C1C2=O  IC50 (Mycobacteroides abscessus; microbial growth, resazurin; ATCC19977): 0.67 µg/mL
C=C(F)C(=O)N1CCN(c2nc(OC[C@@H]3CCCN3C)nc3c2CCN(c2cccc4cccc(Cl)c24)C3)C[C@@H]1CC#N  IC50 (MIA PaCa-2; cell growth or viability, ATP luminescence; 3D culture): 2.51 nM
O=C(CO/N=c1\cc2n(-c3ccc(Cl)cc3)c3ccccc3nc-2cc1Nc1ccc(Cl)cc1)NCc1ccc(C(F)(F)F)cc1  MIC (Mycobacteroides abscessus; microbial growth; clinical isolate): > 30 µM
Cc1cccc(C(=O)C#Cc2ccc(F)c(F)c2)c1  activity vs control (Pseudomonas aeruginosa; microbial growth, absorbance; 100 µM, 24 h): 100%
CN(C)c1cc(NC(=O)Cc2ccncn2)c(O)c2c1C[C@H]1C[C@H]3[C@H](N(C)C)C(O)=C(C(N)=O)C(=O)[C@@]3(O)C(O)=C1C2=O  IC50 (Mycobacteroides abscessus; microbial growth, resazurin; ATCC19977): 0.59 µg/mL
COc1ccc(C(=O)C#Cc2ccc(O)c(OC)c2)cc1  activity vs control (Pseudomonas aeruginosa; microbial growth, absorbance; 10 µM, 24 h): 95%
CN(C)c1cc(NC(=O)Cc2cncnc2)c(O)c2c1C[C@H]1C[C@H]3[C@H](N(C)C)C(O)=C(C(N)=O)C(=O)[C@@]3(O)C(O)=C1C2=O  IC50 (Mycobacteroides abscessus; microbial growth, resazurin; ATCC19977): 0.74 µg/mL
C[C@H](NC(=O)CO/N=c1\cc2n(-c3ccc(Cl)cc3)c3ccccc3nc-2cc1Nc1ccc(Cl)cc1)C(=O)OC(C)(C)C  MIC (Mycobacteroides abscessus; microbial growth; clinical isolate): > 30 µM
O=C(C#Cc1ccc(F)c(F)c1)c1ccccc1  activity vs control (Pseudomonas aeruginosa; microbial growth, absorbance; 10 µM, 24 h): 94%
O=C(NO)c1ccc(CNc2nc3cccc(-c4ccc5c(c4)OCO5)n3n2)cc1  GI50 (T47D; cell growth or viability, SRB): 430 nM
CN(C)c1cc(NC(=O)Cc2cccnc2)c(O)c2c1C[C@H]1C[C@H]3[C@H](N(C)C)C(O)=C(C(N)=O)C(=O)[C@@]3(O)C(O)=C1C2=O  IC50 (Mycobacteroides abscessus; microbial growth, resazurin; ATCC19977): 1.29 µg/mL
COc1cc(C#CC(=O)c2ccccc2OC)ccc1O  activity vs control (Pseudomonas aeruginosa; microbial growth, absorbance; 10 µM, 24 h): 91%
C=CCO/N=c1\cc2n(-c3ccc(Cl)cc3)c3ccccc3nc-2cc1Nc1ccc(Cl)cc1  MIC (Mycobacteroides abscessus; microbial growth; clinical isolate): > 30 µM
CN(C)c1cc(CNCC(C)(C)C)c(O)c2c1C[C@H]1C[C@H]3[C@H](N(C)C)C(O)=C(C(N)=O)C(=O)[C@@]3(O)C(O)=C1C2=O  IC50 (Mycobacteroides abscessus; microbial growth, resazurin; ATCC19977): < 1 µg/mL
